In ChEMBL document CHEMBL4480456, “Potentially Cardiotoxic Diterpenoid Alkaloids from the Roots of Aconitum carmichaelii” (J Nat Prod, 2019) one finds IC50 and Activity data, which are given here for 15 compounds.

pIC50: −log10 of the molar value.

The subject of data set [1] is H9c2. Description: Cytotoxicity against rat H9c2 cells assessed as reduction in cell viability after 24 hrs by MTT assay. The settings on record: H9c2, 24 h. The class given is cell-based. An outline of the steps:
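H9c2 cells cultured in DMEM with 10% FBS, penicillin/streptomycin/glutamine at 37 °C, 5% CO2. Seeded 1 × 10^5 cells/well, grown 24 h, then exposed to compounds for 24 h. The compounds came from 80 mM DMSO stocks diluted in complete medium to a series of concentrations. MTT added for 4 h, formazan dissolved in DMSO, OD read at 490 nm. Inhibition % taken against a cell-free medium blank. At least three experiments.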
(In general: Formazan colour is commonly taken as a measure of viable cells.)

Data set [2] relates to H9c2. Description: Induction of apoptosis in rat H9c2 cells at 40 uM after 24 hrs by DAPI/annexin V-FITC/PI double staining-based assay. The conditions noted are these: h9c2, 24 h. The class given is cell-based. An outline of the steps:
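H9c2 cells in imaging plates exposed 24 h, PBS-washed, stained 30 min with annexin V-FITC and PI. Then fixed in 4% paraformaldehyde 15 min and DAPI-labelled 20 min. High-content imaging on In Cell Analyzer 6000 quantified nuclear size and annexin V-FITC and PI intensities. Means ± SD, three independent experiments.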

The test system of data set [3] is H9c2. The data set can be described thus: Disruption of mitochondrial membrane potential in rat H9c2 cells at 40 uM after 24 hrs by rhodamine 123 staining-based assay. Type of data set: ADME, cell-based. The conditions noted are these: h9c2, 24 h. Put shortly: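 H9c2 cells in imaging plates exposed 24 h, PBS-washed and stained 30 min with rhodamine 123. Then fixed in 4% paraformaldehyde 15 min and counterstained with DAPI 20 min. Rh123 intensity quantified by high-content imaging on In Cell Analyzer 6000. Means ± SD, three independent experiments.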

For data set [4], the system named is H9c2. The data set can be described thus: Increase in intracellular calcium levels in rat H9c2 after 30 to 430 secs by FLIPR assay. The class given is ADME, cell-based. An outline of the steps: (§1)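 H9c2 cells seeded at 1 × 10^5 cells/well and grown to confluency. Medium replaced by HBSS with 20 mM HEPES, then loaded with calcium-sensitive dye (Calcium 6 kit) for 2 h at 37 °C. Compounds freshly prepared in HBSS/HEPES were added and fluorescence was read on FLIPR. ΔF/F0 taken as peak amplitude change over initial intensity. Means ± SD, three independent experiments.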
Background: Calcium flux is commonly read through the fluorescence of an indicator in the cells.

Data set [5] has as its system H9c2. Description: Induction of membrane potential in rat H9c2 cells after 50 to 650 secs by FLIPR assay. The class given is cell-based. Put shortly: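 H9c2 cells seeded at 1 × 10^5 cells/well and grown to confluency. Switched to HBSS with 20 mM HEPES and loaded with blue membrane-potential dye for 30 min at 37 °C. Compounds freshly prepared in HBSS/HEPES were added and fluorescence was read on FLIPR. ΔF/F0 taken as peak change over initial intensity. Means ± SD, three independent experiments.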

Data set [6] has as its system H9c2. The data set can be described thus: Increase in intracellular calcium levels in rat H9c2 at 80 uM after 30 to 430 secs by FLIPR assay. The conditions noted are these: h9c2, 80 µM. Type of data set: ADME, cell-based. Put shortly: as §1

For the compound `CCN1C[C@]2(COC)[C@H](O)C[C@H](OC)[C@]34[C@@H]1[C@H]([C@H](OC)[C@H]23)[C@]1(OC(=O)c2ccccc2)[C@H]2[C@@H](OC(=O)c3ccccc3)[C@](O)(C[C@]24O)[C@@H](OC)[C@@H]1O`, in the data set on H9c2 [1], the pIC50 (as a rule, the IC50 on a negative log10 scale, so that one unit is a factor of ten) is below 4.00.
With `COC[C@]12CN(C)[C@H]3[C@@H]4[C@H](OC)[C@H]1[C@@]3([C@@H](OC)C[C@H]2O)[C@@H]1C[C@@]2(O)[C@H](OC(=O)c3ccccc3)[C@@H]1[C@]4(OC(=O)c1ccccc1)[C@@H](O)[C@@H]2OC`, the pIC50 in the data set with H9c2 [1] is 4.89.
As for `COC[C@]12CN(C)[C@H]3[C@@H]4[C@H](OC)[C@H]1[C@@]3([C@@H](OC)C[C@H]2O)[C@@H]1C[C@@]2(O)[C@H](OC(=O)c3ccccc3)[C@@H]1[C@]4(OC(C)=O)[C@@H](O)[C@@H]2OC`, the results for the Activity entry in the data set on H9c2 [2], in the data set with H9c2 [3] and in the data set with H9c2 [4] were “Non-Toxic”, “Toxic” and “Toxic”, respectively.
Take `CCN1C[C@]2(COC)CC[C@H](OC)[C@@]34[C@@H]5C[C@@]6(O)[C@H](OC(=O)c7ccccc7)[C@@H]5[C@](OC)([C@@H](O)[C@@H]6OC)[C@@H](C[C@H]23)[C@H]14`: the pIC50 in the data set on H9c2 [1] is below 4.00.
For the compound `COC[C@@]12CC[C@H](OC)[C@@]34[C@@H]5C[C@@]6(O)[C@H](OC(=O)c7ccccc7)[C@@H]5[C@@](OC(C)=O)([C@@H]([C@H](OC)[C@H]13)[C@@H]4N(C)C2)[C@@H](O)[C@@H]6OC`, the Activity entry in the data set with H9c2 [2] was “Non-Toxic”; in the data set with H9c2 [3], “Toxic”; with H9c2 [4] it was “Toxic”.
For the compound `C=C1[C@@H](O)[C@@]23C[C@H]4[C@@H]5[C@@]6(C)CCC[C@@]57[C@@H]2C[C@@H]1[C@H](OC(C)=O)[C@@H]3[C@H]7N4[C@H]6O`, the pIC50 with H9c2 [1] is below 4.00.
In the case of `COC[C@@]12CC[C@H](OC)[C@@]34[C@@H]5C[C@@]6(O)[C@H](OC(=O)c7ccccc7)[C@@H]5[C@@](OC(=O)c5ccccc5)([C@@H]([C@H](OC)[C@H]13)[C@@H]4N(C)C2)[C@@H](O)[C@@H]6OC`, the negative-log IC50 (pIC50) in the data set with H9c2 [1] was 4.35.
The same measure, in the same setting: as for `C=C1[C@@H](O)[C@@]23C[C@H]4[C@@H]5[C@@]6(C)CCC[C@@]57[C@@H]2C[C@@H]1[C@H](O)[C@@H]3[C@H]7N4[C@H]6O`, the figure is below 4.00.
Take `CCCCO[C@]12[C@H]3[C@@H](OC(=O)c4ccccc4)[C@](O)(C[C@H]3[C@@]34[C@@H](OC)C[C@@H](O)[C@@]5(COC)CN(CC)[C@H]3[C@@H]1[C@H](OC)[C@H]54)[C@@H](OC)[C@@H]2O`: the Activity entry in the data set on H9c2 [5] is reported as “Dose-dependent effect”; in the data set on H9c2 [6], “Toxic”. Further, the pIC50 with H9c2 [1] is 4.67.
As to `CCN1C[C@]2(COC)CC[C@H](OC)[C@@]34[C@@H]5C[C@@]6(O)[C@H](OC(=O)c7ccccc7)[C@@H]5[C@@](OC)([C@@H]([C@H](OC)[C@H]23)[C@H]14)[C@@H](O)[C@@H]6OC`, the negative logarithm of the IC50 (pIC50) in the data set on H9c2 [1] was 4.02.
Same read-out and setting: as for `CCN1C[C@]2(COC)CC[C@H](OC)[C@@]34[C@@H]5C[C@@H]6[C@@H](OC)[C@H](O)[C@@](OC)([C@H]5[C@H]6OC(=O)c5ccccc5)[C@@H](C[C@H]23)[C@H]14`, the figure is below 4.00.
Regarding `CCCCO[C@]12[C@H]3[C@@H](OC(=O)c4ccccc4)[C@](O)(C[C@H]3[C@@]34[C@@H](OC)C[C@@H](O)[C@@]5(COC)CN(C)[C@H]3[C@@H]1[C@H](OC)[C@H]54)[C@@H](OC)[C@@H]2O`, the pIC50 with H9c2 [1] was 4.57. The Activity entry in the data set on H9c2 [2] and in the data set on H9c2 [3] was “Toxic” throughout.
As for `COC[C@]12CN(C)[C@H]3[C@@H]4[C@H](OC)[C@H]1[C@@]3([C@@H](OC)C[C@H]2O)[C@]1(O)C[C@@]2(O)[C@H](OC(=O)c3ccccc3)[C@@H]1[C@]4(OC(=O)c1ccccc1)[C@@H](O)[C@@H]2OC`, the pIC50 in the data set on H9c2 [1] was below 4.00.
On to `CCCCO[C@]12[C@H]3[C@@H](OC(=O)c4ccccc4)[C@](O)(C[C@H]3[C@@]34[C@@H](OC)CC[C@@]5(COC)CN(CC)[C@H]3[C@@H]1[C@H](OC)[C@H]54)[C@@H](OC)[C@@H]2O`, for which the Activity entry with H9c2 [5] is listed as “Dose-dependent effect”; in the data set on H9c2 [6], “Toxic”; in the data set with H9c2 [2] it was “Toxic”; with H9c2 [3], “Toxic”. Moreover, the pIC50 in the data set on H9c2 [1] was 4.72.
As for `CCN1C[C@]2(COC)[C@H](O)C[C@H](OC)[C@@]34[C@@H]5C[C@@]6(O)[C@H](OC(=O)c7ccccc7)[C@@H]5[C@@](OC)([C@@H]([C@H](OC)[C@H]23)[C@H]14)[C@@H](O)[C@@H]6OC`, the pIC50 with H9c2 [1] was 4.16.
